Measurements: ChEMBL document CHEMBL1123719, “Leukotriene receptor antagonists. 1. Synthesis and structure-activity relationships of alkoxyacetophenone derivatives” (J Med Chem, 1987)

Species: Cavia porcellus
Test: Percent inhibition LTD4-induced contraction of guinea pig ileum at 1 uM of concentration
Format: functional
Summary of the method: (§1)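 Percent reduction of LTD4-induced contraction of isolated ileum from male Hartley guinea pigs (200-400 g). The antagonist was tested at the single concentration stated, and contraction was measured isometrically as grams of force.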

Compound	Inhibition [%]
CCCc1c(OCCCc2nnn[nH]2)ccc(C(C)=O)c1O	15

Test system: Cavia porcellus
Test: Bronchospastic activity to prevent increase in total pulmonary impedance (TPI) in guinea pig when administered intravenously
Format: functional
Summary of the method: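 Anesthetized male Hartley guinea pigs (200-400 g), body temperature kept normal on an isothermal pad. Total pulmonary impedance was recorded with pressure transducers. LTD4 was given iv as randomized doses to build dose-response curves. The antagonist was given intravenously.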

Compound	Increase [%]
CCCc1c(OCCCCc2nnn[nH]2)ccc(C(C)=O)c1O [TOMELUKAST]	2.2
CCCc1c(OCCCCCc2nn[nH]n2)ccc(C(C)=O)c1O	25.6
CCCc1c(OCCCCCCc2nn[nH]n2)ccc(C(C)=O)c1O	27.1

Species: Cavia porcellus
Test: Percent inhibition LTD4-induced contraction of guinea pig ileum at 3 uM of concentration
Format: functional
Summary of the method: as §1

Compound	Inhibition [%]
CCCc1c(OCCCCCC(=O)O)ccc(C(=O)OC)c1O	21
CCCc1cc(C(C)=O)ccc1OCCCCCC(=O)O	0
CCCc1c(OCCCCCCCCCCC(=O)O)ccc(C(C)=O)c1O	79
C=CCc1c(OCCCCCC(=O)O)ccc(C(C)=O)c1O	29
CCCc1c(OCCCCCC#N)ccc(C(C)=O)c1O	0
CC(=O)c1ccc(OCCCCCC(=O)O)cc1O	11
CCCc1c(OCCCCCCCCCCCCc2nn[nH]n2)ccc(C(C)=O)c1O	47

Test system: cysteinyl leukotriene receptor (Cavia porcellus)
Test: Inhibition of LTD4-induced contraction of guinea pig ileum.

Compound	pKB
CCCc1c(OCCCCC(=O)O)ccc(C(C)=O)c1O	5.8
CCCc1c(OCCCCCCCCC(=O)O)ccc(C(C)=O)c1O	5.8
CCCc1c(OCCCCCC(=O)O)ccc(C(=O)CC)c1O	6.1

Continued, values first:

pKB	Compound
7	CCCc1c(OCCCCCCCc2nn[nH]n2)ccc(C(C)=O)c1O
6	CCCc1c(OCCCCCC(=O)O)ccc(C(C)=O)c1O
6.6	CCCc1c(OCCCCCc2nn[nH]n2)ccc(C(C)=O)c1O
5.7	CCCc1c(OCCCCCCC(=O)O)ccc(C(C)=O)c1O
7.1	CCCc1c(OCCCCCCc2nn[nH]n2)ccc(C(C)=O)c1O

Species: Cavia porcellus
Test: Percent inhibition LTD4-induced contraction of guinea pig ileum at 10 uM of concentration
Format: functional
Summary of the method: as §1

Compound	Inhibition [%]
CCCc1c(OCCCCCC(=O)O)ccc(O)c1C(C)=O	0

Species: Cavia porcellus
Test: Percent inhibition LTD4-induced contraction of guinea pig ileum at 30 uM of concentration
Format: functional
Summary of the method: as §1

Compound	Inhibition [%]
CCCc1c(OCC(=O)O)ccc(C(C)=O)c1O	8
CCCc1c(OCCCC(=O)O)ccc(C(C)=O)c1O	43
CCCc1c(OCCC(=O)O)ccc(C(C)=O)c1O	23
CCCc1c(OCc2nn[nH]n2)ccc(C(C)=O)c1O	28

Species: Cavia porcellus
Test: Negative logarithm of compound concentration that reduced an LTD4-induced contraction of guinea pig ileum by 50%
Format: functional
Summary of the method: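 Ileum from male Hartley guinea pigs (200-400 g), with isometric tension recorded. Two, three or four antagonist concentrations were tested on a single ileum against a submaximal LTD4 contraction. The concentration giving 50% inhibition was extrapolated by linear regression and expressed as -log IC50.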

Compound	IC50 [µM]
CCCc1c(OCCCCCCN2CCOCC2)ccc(C(C)=O)c1O	3.16
CCCc1c(OCCCCCCCCCC(=O)O)ccc(C(C)=O)c1O	0.794
CCCc1c(OCCCCCCN2CCN(C)CC2)ccc(C(C)=O)c1O	5.01

Second part, the molecule after the results:

IC50 [µM]	Compound
0.251	CCCc1c(OCCCCCCCCCc2nn[nH]n2)ccc(C(C)=O)c1O
3.98	CCCc1c(OCCCCCCO)ccc(C(C)=O)c1O
0.794	CCCc1c(OCCCCCCCC(=O)O)ccc(C(C)=O)c1O
3.16	CCCc1c(OCCCCCCCCCCc2nn[nH]n2)ccc(C(C)=O)c1O
6.31	CCCc1c(OCCCCCCN(C)C)ccc(C(C)=O)c1O
0.316	CCCc1c(OCCCCCCCCc2nn[nH]n2)ccc(C(C)=O)c1O
